# Measurements from ChEMBL document CHEMBL2157880, “Synthesis, antimycobacterial and antibacterial activity of ciprofloxacin derivatives containing a N-substituted benzyl moiety” (2012).
# Test system: Pseudomonas aeruginosa
# Assay: Antibacterial activity against Pseudomonas aeruginosa 10-20 after 18 to 24 hrs by NCCLS method
# Assay type: functional
# Method in brief: (§1)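 Standard NCCLS (M100-S11) MIC testing against Gram-positive and Gram-negative strains. Plates were incubated at 35 °C for 18–24 h. The MIC was read as the lowest concentration giving complete inhibition of visible bacterial growth.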
row,Compound,MIC [µg/mL]
1,COc1ccc(CN2CCN(c3cc4c(cc3F)c(=O)c(C(=O)O)cn4C3CC3)CC2)c(Cl)c1OC,64

# Test system: Staphylococcus aureus
# Assay: Antibacterial activity against Staphylococcus aureus ATCC 2592 after 18 to 24 hrs by NCCLS method
# Assay type: functional
# Method in brief: as §1
row,Compound,MIC [µg/mL]
1,COc1ccc(CN2CCN(c3cc4c(cc3F)c(=O)c(C(=O)O)cn4C3CC3)CC2)c(Cl)c1OC,0.06

# Test system: Staphylococcus aureus
# Assay: Antibacterial activity against methicillin-sensitive Staphylococcus aureus 10-11 after 18 to 24 hrs by NCCLS method
# Assay type: functional
# Method in brief: as §1
row,Compound,MIC [µg/mL]
1,COc1ccc(CN2CCN(c3cc4c(cc3F)c(=O)c(C(=O)O)cn4C3CC3)CC2)c(Cl)c1OC,0.5

# Test system: Klebsiella pneumoniae
# Assay: Antibacterial activity against extended spectrum beta-lactamases producing Klebsiella pneumoniae 10-3 after 18 to 24 hrs by NCCLS method
# Assay type: functional
# Method in brief: as §1
row,Compound,MIC [µg/mL]
1,COc1ccc(CN2CCN(c3cc4c(cc3F)c(=O)c(C(=O)O)cn4C3CC3)CC2)c(Cl)c1OC,> 128

# Test system: Enterococcus faecalis
# Assay: Antibacterial activity against Enterococcus faecalis 10-5 after 18 to 24 hrs by NCCLS method
# Assay type: functional
# Method in brief: as §1
row,Compound,MIC [µg/mL]
1,COc1ccc(CN2CCN(c3cc4c(cc3F)c(=O)c(C(=O)O)cn4C3CC3)CC2)c(Cl)c1OC,8

# Test system: Staphylococcus aureus
# Assay: Antibacterial activity against methicillin-resistant Staphylococcus aureus 10-11 after 18 to 24 hrs by NCCLS method
# Assay type: functional
# Method in brief: (§2)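 Incubated at 35 °C for 18–24 h under NCCLS (M100-S11) standards. MIC was read as the lowest concentration giving complete inhibition of visible bacterial growth.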
row,Compound,MIC [µg/mL]
1,COc1ccc(CN2CCN(c3cc4c(cc3F)c(=O)c(C(=O)O)cn4C3CC3)CC2)c(Cl)c1OC,64

# Test system: Mycobacterium tuberculosis
# Assay: Antimycobacterial activity against Mycobacterium tuberculosis H37Rv ATCC 27294 by microplate alamar blue assay
# Assay type: functional
# Method in brief: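 Microplate Alamar Blue fluorescence assay on strain H37Rv ATCC 27294. MIC was the lowest concentration cutting fluorescence by ≥90% against the mean of replicate bacterium-only controls.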
row,Compound,MIC [µg/mL]
1,COc1ccc(CN2CCN(c3cc4c(cc3F)c(=O)c(C(=O)O)cn4C3CC3)CC2)c(Cl)c1OC,2

# Test system: Staphylococcus epidermidis
# Assay: Antibacterial activity against methicillin-resistant Staphylococcus epidermidis 10-10 after 18 to 24 hrs by NCCLS method
# Assay type: functional
# Method in brief: as §2
row,Compound,MIC [µg/mL]
1,COc1ccc(CN2CCN(c3cc4c(cc3F)c(=O)c(C(=O)O)cn4C3CC3)CC2)c(Cl)c1OC,32

# Test system: Staphylococcus aureus
# Assay: Antibacterial activity against methicillin-sensitive Staphylococcus aureus 10-14 after 18 to 24 hrs by NCCLS method
# Assay type: functional
# Method in brief: as §1
row,Compound,MIC [µg/mL]
1,COc1ccc(CN2CCN(c3cc4c(cc3F)c(=O)c(C(=O)O)cn4C3CC3)CC2)c(Cl)c1OC,0.5

# Test system: Staphylococcus aureus
# Assay: Antibacterial activity against methicillin-resistant Staphylococcus aureus 10-13 after 18 to 24 hrs by NCCLS method
# Assay type: functional
# Method in brief: as §2
row,Compound,MIC [µg/mL]
1,COc1ccc(CN2CCN(c3cc4c(cc3F)c(=O)c(C(=O)O)cn4C3CC3)CC2)c(Cl)c1OC,128

# Test system: Klebsiella pneumoniae
# Assay: Antibacterial activity against extended spectrum beta-lactamases producing Klebsiella pneumoniae 10-2 after 18 to 24 hrs by NCCLS method
# Assay type: functional
# Method in brief: as §1
row,Compound,MIC [µg/mL]
1,COc1ccc(CN2CCN(c3cc4c(cc3F)c(=O)c(C(=O)O)cn4C3CC3)CC2)c(Cl)c1OC,> 128

# Test system: Pseudomonas aeruginosa
# Assay: Antibacterial activity against Pseudomonas aeruginosa 10-9 after 18 to 24 hrs by NCCLS method
# Assay type: functional
# Method in brief: as §1
row,Compound,MIC [µg/mL]
1,COc1ccc(CN2CCN(c3cc4c(cc3F)c(=O)c(C(=O)O)cn4C3CC3)CC2)c(Cl)c1OC,128

# Test system: Escherichia coli
# Assay: Antibacterial activity against extended spectrum beta-lactamases producing Escherichia coli 10-4 after 18 to 24 hrs by NCCLS method
# Assay type: functional
# Method in brief: as §1
row,Compound,MIC [µg/mL]
1,COc1ccc(CN2CCN(c3cc4c(cc3F)c(=O)c(C(=O)O)cn4C3CC3)CC2)c(Cl)c1OC,> 128

# Test system: Escherichia coli
# Assay: Antibacterial activity against extended spectrum beta-lactamases producing Escherichia coli 10-3 after 18 to 24 hrs by NCCLS method
# Assay type: functional
# Method in brief: as §1
row,Compound,MIC [µg/mL]
1,COc1ccc(CN2CCN(c3cc4c(cc3F)c(=O)c(C(=O)O)cn4C3CC3)CC2)c(Cl)c1OC,> 128

# Test system: Escherichia coli
# Assay: Antibacterial activity against Escherichia coli 10-2 after 18 to 24 hrs by NCCLS method
# Assay type: functional
# Method in brief: as §1
row,Compound,MIC [µg/mL]
1,COc1ccc(CN2CCN(c3cc4c(cc3F)c(=O)c(C(=O)O)cn4C3CC3)CC2)c(Cl)c1OC,32

# Test system: Staphylococcus epidermidis
# Assay: Antibacterial activity against methicillin-sensitive Staphylococcus epidermidis 10-15 after 18 to 24 hrs by NCCLS method
# Assay type: functional
# Method in brief: as §2
row,Compound,MIC [µg/mL]
1,COc1ccc(CN2CCN(c3cc4c(cc3F)c(=O)c(C(=O)O)cn4C3CC3)CC2)c(Cl)c1OC,32

# Test system: Enterococcus faecium
# Assay: Antibacterial activity against Enterococcus faecium 10-6 after 18 to 24 hrs by NCCLS method
# Assay type: functional
# Method in brief: as §1
row,Compound,MIC [µg/mL]
1,COc1ccc(CN2CCN(c3cc4c(cc3F)c(=O)c(C(=O)O)cn4C3CC3)CC2)c(Cl)c1OC,4

# Test system: Staphylococcus aureus
# Assay: Antibacterial activity against methicillin-sensitive Staphylococcus aureus 10-13 after 18 to 24 hrs by NCCLS method
# Assay type: functional
# Method in brief: as §1
row,Compound,MIC [µg/mL]
1,COc1ccc(CN2CCN(c3cc4c(cc3F)c(=O)c(C(=O)O)cn4C3CC3)CC2)c(Cl)c1OC,0.5

# Test system: Klebsiella pneumoniae
# Assay: Antibacterial activity against extended spectrum beta-lactamases producing Klebsiella pneumoniae 10-1 after 18 to 24 hrs by NCCLS method
# Assay type: functional
# Method in brief: as §1
row,Compound,MIC [µg/mL]
1,COc1ccc(CN2CCN(c3cc4c(cc3F)c(=O)c(C(=O)O)cn4C3CC3)CC2)c(Cl)c1OC,> 128
